The text below walks through data of PMC11293135 (Journal of Nanobiotechnology, 2024).

Counter-ions that a name gives are not always drawn.

The test system of data set [1] is 4T1 tumor-bearing mice. Put plainly: In vivo MR-T1 mapping imaging. Further details: species or system BALB/c mice. The note with it: by 3 h post-injection, 1 mg/kg i.v., n = 3. Summed up:
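4T1 flank tumors were raised in female BALB/c mice (1.0 × 10^6 cells s.c.), n = 3 per group. The click group received azido-sugar 40 mg/kg i.p. once daily for 3 days; the other groups received PBS. Mice were then injected i.v. with 150 μL (1 mg/kg) of Gd probe or Gd-DOTA. T1 mapping was done before injection and at 1, 2, 3 and 4 h, and tumor 1/T1 values were quantified.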

Another data set concerns DCs from TDLNs. Put plainly: DC maturation in TDLNs by flow cytometry. The note with it: mean ± SD, n = 5. The class given is in vivo, BALB/c mice. An outline of the steps:
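Female BALB/c mice (5–6 weeks) received 1.0 × 10^6 4T1 cells s.c. in the flank. Once tumors reached ~150 mm3, click groups got azido-sugar 40 mg/kg i.p. daily for 3 days and others got PBS. All groups then received 5 mg/kg i.v. every 7 days (n = 5). TDLNs were digested with collagenase IV (37 °C, 1 h) and strained at 70 μm. Mature DCs were gated CD40+CD80+MHC II+CCR7+. Mean ± SD reported.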
(In general: A flow cytometer gives signals particle by particle.)

Data set [2] has as its system 4T1 tumor-bearing mice. Put plainly: Treatment-related toxicity. Type of data set: in vivo, BALB/c mice. The settings on record: 5 mg/kg. An outline of the steps: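 Female BALB/c mice bearing ~150 mm3 s.c. 4T1 tumors were split into 5 groups (n = 5). Click groups were pretreated with azido-sugar 40 mg/kg i.p. daily for 3 days; others received PBS. Treatments at 5 mg/kg i.v. were given every 7 days. Body weight was recorded every 2 days for 14 days. Major organs were fixed in 4% paraformaldehyde, paraffin-embedded, and H&E stained.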

Another data set concerns PD-L1. The note with it: DOX treatment; ref [41], [42]; cited from earlier work.
The test system of a further data set is HC11 cells. In words: In vitro cytotoxicity, CCK-8 assay. Type of data set: cell-based, mouse. The note with it: concentrations up to 50 μM, three days. An outline of the steps: (§1)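 4T1 and HC11 cells were grown in RPMI-1640 with 10% FBS at 37 °C and 5% CO2. Cells were exposed to the azido-sugar test compound at 0–50 μM for 3 days. Viability was read by CCK-8.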
(Tetrazolium dyes change colour on reduction, which living cells bring about.)

For the next data set, the system named is 4T1 cells. Put plainly: In vitro cytotoxicity, CCK-8 assay. The class given is cell-based, murine. The note with it: concentrations up to 50 μM, three days. An outline of the steps:
as §1

As for `O=C([O-])CN1CCN(CC(=O)[O-])CCN(CC(=O)[O-])CCN(CC(=O)[O-])CC1.[Gd+3]` [Gd-DOTA], the “Tumor MR signal” value in the data set with 4T1 tumor-bearing mice [1] was “returned to baseline levels”.
With `COc1cccc2c1C(=O)c1c(O)c3c(c(O)c1C2=O)C[C@@](O)(C(=O)CO)C[C@@H]3O[C@H]1C[C@H](N)[C@H](O)[C@H](C)O1` [DOX, Doxorubicin hydrochloride], the “MHC-II expression in TDLNs” value with DCs from TDLNs stood at 45.04 ± 1.85%. The Body weight change entry in the data set with 4T1 tumor-bearing mice [2] (measured every two days for 14 days, n = 5) is “severe weight loss”. Further, the “H&E analyses on major organs compared to PBS-treated mice” value in the data set with 4T1 tumor-bearing mice [2] (end of antitumor study) was “substantial damage”. In addition, in the data set with PD-L1, the “PD-L1 expression of 4T1 cells” value was “elevation in PD-L1 expression”.
`CC(=O)OC[C@H]1OC(OC(C)=O)[C@@H](NC(=O)CN=[N+]=[N-])[C@@H](OC(C)=O)[C@@H]1OC(C)=O` (stereo partly shown) [Ac4ManNAz, tetraacetyl-N-azidoacetylmannosamine]: in the data set on HC11 cells, the “Cytotoxicity to HC11 cells” value is reported as “no significant harm”. For the same compound, the “Cytotoxicity to 4T1 cells” value in the data set on 4T1 cells was “no significant harm”.
